# Rows were chosen to be rich in hits. Some 4% of all compounds tested hit in one or more screens of this group.
# Cl transport mod = modulates chloride dependent transport by human KCC2 | Q9H2X9 | KCC2 cells, thallium flux FluoZin-2 fluorescence | B-score of Tl+ flux slope (higher = more flux/activation; lower = inhibition) at 10 µM | 2.2% of 190,000 active | AID 1456;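 active = thallium flux slope and its plate-corrected score both differing from the plate sample mean at a set confidence after two filtering rounds, in either direction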;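 note: slope of fluorescence scaled to starting intensity during 10 to 20 s after thallium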
# Target sequence (Q9H2X9 whole entry, looked up): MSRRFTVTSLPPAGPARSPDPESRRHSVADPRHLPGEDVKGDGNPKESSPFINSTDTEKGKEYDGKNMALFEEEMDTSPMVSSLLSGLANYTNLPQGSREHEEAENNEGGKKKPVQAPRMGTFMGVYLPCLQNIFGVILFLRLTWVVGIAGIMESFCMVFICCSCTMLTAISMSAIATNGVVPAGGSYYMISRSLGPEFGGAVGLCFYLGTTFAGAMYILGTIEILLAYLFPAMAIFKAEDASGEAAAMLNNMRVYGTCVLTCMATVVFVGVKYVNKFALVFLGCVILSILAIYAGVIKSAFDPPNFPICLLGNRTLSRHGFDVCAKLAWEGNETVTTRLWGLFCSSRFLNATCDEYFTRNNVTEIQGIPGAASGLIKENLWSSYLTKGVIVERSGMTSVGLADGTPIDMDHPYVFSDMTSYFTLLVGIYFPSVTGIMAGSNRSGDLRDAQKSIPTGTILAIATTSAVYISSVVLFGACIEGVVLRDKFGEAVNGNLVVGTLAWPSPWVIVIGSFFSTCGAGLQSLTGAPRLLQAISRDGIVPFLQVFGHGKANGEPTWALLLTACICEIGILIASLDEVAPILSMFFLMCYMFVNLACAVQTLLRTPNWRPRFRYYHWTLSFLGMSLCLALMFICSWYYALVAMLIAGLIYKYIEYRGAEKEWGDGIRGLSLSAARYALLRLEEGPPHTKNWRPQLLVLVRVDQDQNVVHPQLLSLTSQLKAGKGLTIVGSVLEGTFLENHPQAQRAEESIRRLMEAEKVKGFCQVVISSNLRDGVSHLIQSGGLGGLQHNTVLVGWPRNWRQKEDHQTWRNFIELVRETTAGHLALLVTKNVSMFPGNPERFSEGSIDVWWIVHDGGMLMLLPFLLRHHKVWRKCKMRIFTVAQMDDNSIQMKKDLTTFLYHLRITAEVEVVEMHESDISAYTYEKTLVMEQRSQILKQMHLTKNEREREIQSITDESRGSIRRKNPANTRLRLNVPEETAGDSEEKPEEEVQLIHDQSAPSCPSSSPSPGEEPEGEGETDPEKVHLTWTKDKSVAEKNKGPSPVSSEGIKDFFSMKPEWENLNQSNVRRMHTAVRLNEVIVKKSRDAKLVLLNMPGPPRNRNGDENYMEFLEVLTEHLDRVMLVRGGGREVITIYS
# b-catenin transl = beta-catenin nuclear translocation modulation; HeLa beta-catenin nuclear translocation, immunofluorescence imaging; nuclear translocation activity, % at 5 µM; 0.3% of 190,000 active;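 active = nuclear translocation activity above 50% at 5 µM, with a well cell count of 50 or more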;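 note: per-cell ratio of nuclear to cytoplasmic median beta-catenin stain intensity; plate controls were DMSO negative control for no effect and GSK-3 inhibitor IX positive control for full effect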
#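 System: Human HeLa cells, endogenous beta-catenin | Compound dosing: 5 µM primary, 0.02–20 µM confirmation | Timing: 24 h compound exposure at 37°C, 5% CO2 | Measured by: Fluorescence imaging of beta-catenin antibody stain plus DAPI | Read-out basis: % activation of per-cell nuclear versus cytoplasmic median beta-catenin signal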
# Pf gamet viab = P. falciparum stage V gametocyte viability inhibition; P. falciparum stage V gametocytes, ATP luminescence, 24 h; inhibition, % at 10.9 µM; 0.065% of 150,000 active; AID 743093;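 active = inhibition above the mean plus 3 SD of compounds within the control limits, set per campaign, cut at about 38% in these data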;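 note: 0% = DMSO wells and 100% = medium only without gametocytes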
# WT yeast gro inh = growth inhibition of WT yeast, mitochondrial fusion screen | 2.1% of 190,000 active | mitochondrial fusion phenotypic screen, WT strain | inhibition, % at 10 µM; in the data active = inhibition above about 58%; tested in S. cerevisiae
# MT stabilizer = stabilizes microtubules in HeLa cells; % tubulin-high responders, % at 10 µM; 0.83% of 200,000 active; AID 2205; HeLa tubulin immunostaining HCS, 24 h; share of cells brighter than vehicle mean+2SD;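 active = plate Z-score above 3 for both tubulin-high and condensed-nucleus cell shares, with cell loss under 80%, at 10 µM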;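 note: anti alpha tubulin signal scored within the nucleus-defined area of each cell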
# * marks the source's active call; other numbers are inactive results; . = no result given.
SMILES,Cl transport mod,b-catenin transl,Pf gamet viab,WT yeast gro inh,MT stabilizer
COc1ccc(S(=O)(=O)N(C)C[C@H]2Oc3ccc(NC(=O)NC4CCCCC4)cc3C(=O)N([C@H](C)CO)C[C@@H]2C)cc1,.,.,5.2,.,.
COc1ccccc1NC(=O)CN1CCN(CC(=O)Nc2ccc(Cl)c(C(F)(F)F)c2)CC1,.,1.6,-7.8,50.2,2.7
CN1CCN(CC(O)(c2ccc(Cl)cc2)c2ccc(Cl)cc2)CC1,0.366,-2.0,-5.8,82.5*,5.2
O=C(O)/C=C/C(=O)N1Cc2cc3ccccc3nc2C1,0.238,-0.4,.,.,.
NNC(=O)c1cccc(COc2cccc(Br)c2)c1,-0.805,.,.,73.5*,5.0
Fc1ccc(Br)cc1C1C=C(c2ccc(Br)s2)Nc2ncnn21 (stereo unspecified),0.00147,50.3*,.,-9.8,6.0
COc1cccc(Nc2ncnc3ccccc23)c1,-0.911,-0.5,.,0.5,1.1
S=C(NCc1ccco1)Nc1cc(-c2ccccc2)[nH]n1,-1.92,0.9,1.6,64.2*,3.9
O=C(NCc1ccccn1)NC12CC3CC(CC(C3)C1)C2,-0.181,.,.,-5.5,2.9
CC(=O)/C(=C/N(C)C)C(=O)Nc1ccc(Cl)cc1Cl,-0.34,0.4,-41.1,21.2,1.3
CCOc1ccc(Nc2oc(-c3ccc(Cl)cc3)nc2C#N)cc1,0.942,0.0,.,14.9,32.8*
C=CCn1c(C)cc(C(=O)COC(=O)c2ccc3c(c2)NC(=O)CS3)c1C,0.118,-3.9,0.4,15.4,2.3
Nc1nc(-c2cccc(Br)c2)cs1,-0.333,-12.8,12.7,71.1*,1.7
COc1cc2c(cc1NC(=O)Nc1ccccc1)oc1ccccc12,0.547,0.7,.,69.2*,2.2
COc1ccccc1/C=C/C(=O)OCC(=O)Nc1cc(C(F)(F)F)ccc1N1CCOCC1,-0.188,-0.3,10.7,1.2,19.3*
Cc1cc(C)cc(NC(=O)CSc2nnc(-c3ccccc3Br)o2)c1,.,-1.2,.,2.8,4.6
NNC(=O)c1cc2c(N3CCC(Cc4ccccc4)CC3)ncnc2s1,-0.957,1.6,20.3,58.1*,2.6
Cc1csc(NC(=O)c2cc(-c3ccccc3)nc3ccccc23)n1,-0.626,-2.6,.,61.9*,4.2
Cc1ccc(C)c(NC(=S)NNC(=O)c2csc(C(C)C)c2)c1,13.5*,-1.0,3.3,3.8,4.0
COc1ccc2c(c1)c1ncnc(N3CCN(Cc4ccc5c(c4)OCO5)CC3)c1n2C,.,-4.3,.,18.5,4.0
C=CCN1C(=O)C(C)(C)N(C(C)=O)c2ccccc21,0.0091,-1.6,4.8,-4.7,2.7
CC(C)(Oc1ccc(Cl)cc1)C(=O)N(Cc1ccccc1)c1ccccn1,-0.0671,-1.2,0.6,29.9,1.1
O=C(O)CSc1nnc(-c2cccc(S(=O)(=O)N3CCOCC3)c2)n1-c1cccc(Cl)c1,-1.35,-0.8,23.8,.,.
Cc1ccc(-n2nc(C)c(C(=O)O)n2)c(C)c1,-1.38,-2.2,9.9,19.6,11.1
Cc1cc(C)c2c(c1)/C(=N/NC(=S)Nc1ccc(F)cc1)CCC2,2.87*,-2.0,.,20.7,2.1
SMILES,Cl transport mod,b-catenin transl,Pf gamet viab,WT yeast gro inh,MT stabilizer
Cc1ccsc1C(=O)N1CCC(N2CCC(C(=O)NCC3CCCO3)CC2)CC1 (stereo unspecified),0.24,-0.8,-14.2,-9.4,3.5
CCN1/C(=C2\SC(=S)N(Cc3ccccc3)C2=O)Sc2ccccc21,-0.446,0.5,-26.8,1.5,8.8
O=C(N/N=C/c1ccc2c(c1)OCO2)c1cc(-c2ccccc2)nc2ccccc12,-0.881,1.1,-5.0,23.8,29.3*
Cc1onc(-c2ccccc2)c1C(=O)Nc1sc2c(c1C(N)=O)CCC2,.,-1.5,18.9,32.6,12.0
COc1ccc(NC(=S)Nc2cc(C)[nH]n2)cc1Cl,-0.8,-0.1,-8.4,.,.
COc1ccc2c(c1)-c1nc(NC(=O)c3cccs3)sc1CC2,-0.0653,-0.2,.,72.5*,2.6
CC1=NN(c2nc(-c3ccccc3)cs2)C(=O)C1,.,0.2,.,-5.6,1.4
Cc1cccc(NC(=S)NCCSc2ccc(Cl)cc2)c1,0.127,.,5.5,80.6*,3.2
CCOc1ccc(/C=C2\SC(=S)N(C)C2=O)cc1OC,0.22,-0.1,3.2,.,.
CCN(CC)S(=O)(=O)c1ccc2nnn(O)c2c1,0.23,0.4,-7.2,-8.8,4.0
CC(=O)N(C)c1nnc(-c2cnccn2)s1,0.0342,1.4,.,73.7*,2.3
Cn1c(SCC(=O)c2ccc3c(c2)NC(=O)CO3)nc2ccccc21,-0.883,0.6,4.6,1.4,3.3
COc1ccccc1CNC(=O)[C@@H]1CCCN1S(=O)(=O)c1ccc(C)cc1,-0.936,0.7,20.6,-14.0,3.8
CC(C)=CCC/C(C)=C/Cc1c(O)ccc(C(=O)/C=C/c2ccc(O)cc2)c1O,-1.4,-1.9,16.3,94.8*,2.6
COc1ccc(NC(C)C(=O)Nc2cc(C(F)(F)F)ccc2N2CCOCC2)c(OC)c1 (stereo unspecified),-1.02,2.3,-7.4,49.1,3.5
O=C(Nc1ncc(Cc2ccccc2)s1)c1cccs1,-0.676,-10.1,-32.9,48.7,1.6
Oc1cccc(C2c3[nH]c4ccccc4c3CCN2Cc2ccc3c(c2)CCO3)c1 (stereo unspecified),-0.46,10.4,-15.8,45.7,8.2*
Cc1cc2c(cc1C)CSC(c1ccccc1OC(=O)C(C)(C)C)SC2,-0.404,.,20.4,64.3*,1.2
CC1(C)C=Cc2c(c3c(c4c(=O)c(-c5ccc(O)cc5)coc24)OC(C)(C)CC3)O1,0.636,-1.2,.,71.4*,1.9
Nc1ccc2nc[nH]c2c1,1.41,0.5,-11.1,9.1,3.5
O=C(COC(=O)c1ccc([N+](=O)[O-])s1)Nc1ncc(C(F)(F)F)cc1Cl,0.393,4.7,-26.4,81.6*,4.3
COc1ccc(CN2CCNC(=O)C2CC(=O)N(C)Cc2nccn2C)cc1OC (stereo unspecified),.,1.3,-6.3,7.8,2.5
Cc1ccc(NC2(c3nnnn3-c3c(C)cccc3C)CCCCC2)cc1,-0.0396,1.8,7.6,81.8*,2.0
Cc1ccc(C)c(-c2cc(C(=O)Nc3nccs3)c3ccccc3n2)c1,-0.00164,-2.5,.,61.3*,1.5
N/N=C/C(=N\Nc1ccc(Cl)cc1)C(=O)c1ccncc1,.,0.8,44.7*,.,.
SMILES,Cl transport mod,b-catenin transl,Pf gamet viab,WT yeast gro inh,MT stabilizer
COc1cc2c(cc1OC)C(C)N(C(=O)c1cccs1)CC2 (stereo unspecified),0.0158,-0.1,24.0,-14.4,23.8*
CCN1/C(=C/c2ccc3cccc(C)c3[n+]2CC)Sc2ccccc21,.,.,-16.9,62.5*,7.1
Cc1cccc2cc3c(N)c(C(=O)N4CCc5ccccc54)sc3nc12,0.193,11.8,16.3,24.8,11.7*
O=C(CCCc1nc2ccccc2s1)NNC(=O)CCN1CCN(Cc2ccccc2)CC1,-0.272,-0.1,1.2,-15.5,4.6
O=C(NCc1ccccc1)c1cccc(COc2cccc(Cl)c2)c1,0.518,1.5,.,66.8*,2.1
COC(=O)CP(=O)(c1ccccc1)c1ccccc1,.,.,.,69.3*,1.4

# Compound activity (PubChem BioAssay)
